Arrestin-AP2 inh: inhibitors of human beta-arrestin and AP2 interaction; FITC-arrestin peptide / GST-AP2 beads, flow cytometry; AP2 beta2 appendage carries R879A mutation; inhibition, % at 10 µM; 0.31% of 340,000 active; AID 504490;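 active means inhibition above a set limit, near 3 SD of compounds lacking own fluorescence, cut at about 54% in these data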
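System: GST-AP2 R879A bound to glutathione beads, E. coli-expressed. Also added: 50 nM FITC-arrestin peptide. Schedule: compound with beads 12 min RT, then probe 1 h RT. Signal: bead flow cytometry, FITC channel. Read-out basis: percent response.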
MEKK2 mut-MEK5: signal of MEK5 binding to mutant human MEKK2 PB1 domain; AID 1530; bead flow cytometry, Alexa488-MEK5 binding to MEKK2 mutant; percent response, % at 10 µM; 0.35% of 290,000 active; in the data active means percent response above about 24%, passing the limit was not always enough
MEKK2 WT-MEK5: raises or lowers MEK5 binding to wildtype human MEKK2 PB1 domain | binding response (% of control), % at 10 µM | AID 1531 | bead flow cytometry, Alexa488-MEK5 binding to MEKK2 WT; actives lie on both sides | 1.1% of 290,000 active | Q9Y2U5; in the data active means binding response below about 67% or above about 130%
MEKK3 PB1 HTS: modulators (inhibitors or enhancers) of MEK5 binding to human MEKK3 PB1 domain | binding response (% of control), % at 10 µM | 1.4% of 290,000 active | bead-based flow cytometry, Alexa488-MEK5 binding to MEKK3; actives lie on both sides; 0 = blocked by unlabeled MEK5, 100 = vehicle | Q99759;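 active means binding response more than 3 SD above or below the average of its plate-row segment, actives on both sides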;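 further: Alexa488 bead fluorescence after subtracting the streptavidin-only scavenger bead signal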
Target sequence (Q99759 whole entry, looked up, the tested form may be a part): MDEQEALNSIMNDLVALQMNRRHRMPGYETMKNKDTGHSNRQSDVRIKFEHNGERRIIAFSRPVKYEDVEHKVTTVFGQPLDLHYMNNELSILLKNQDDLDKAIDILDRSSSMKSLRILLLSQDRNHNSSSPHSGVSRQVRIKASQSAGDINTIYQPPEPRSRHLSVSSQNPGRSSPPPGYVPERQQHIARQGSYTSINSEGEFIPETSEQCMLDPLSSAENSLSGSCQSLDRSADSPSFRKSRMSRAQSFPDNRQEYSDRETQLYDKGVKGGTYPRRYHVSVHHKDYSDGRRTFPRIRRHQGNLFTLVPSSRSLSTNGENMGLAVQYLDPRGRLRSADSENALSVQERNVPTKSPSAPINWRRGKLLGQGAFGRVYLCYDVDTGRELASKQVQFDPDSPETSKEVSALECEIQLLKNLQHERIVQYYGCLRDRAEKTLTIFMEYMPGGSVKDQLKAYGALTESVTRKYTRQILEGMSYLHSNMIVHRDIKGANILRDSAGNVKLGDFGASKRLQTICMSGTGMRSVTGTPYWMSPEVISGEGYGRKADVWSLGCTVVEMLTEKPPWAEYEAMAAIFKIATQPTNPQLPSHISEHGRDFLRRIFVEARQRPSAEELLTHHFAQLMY
MEKK2wt confirm: raises or lowers MEK5 binding to wildtype human MEKK2, retest; shares compounds with MEKK3 PB1 HTS; bead flow cytometry, Alexa488-MEK5 binding to MEKK2 WT; actives lie on both sides; binding response (% of control), % at 10 µM; 2.4% of 5,900 active; AID 1892; in the data active means binding response below about 16% or above about 210%; inactive means in between
MEKK2mut-MEK5: signal of MEK5 binding to mutant human MEKK2, retest; shares compounds with MEKK3 PB1 HTS; 2% of 5,900 active; percent response, % at 10 µM; bead flow cytometry, Alexa488-MEK5 binding to MEKK2 mutant; AID 1893; in the data active means percent response mostly above about 71%, no sharp cut-off; inactive means mostly below about 38%;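 further: higher means compound restores mutant binding toward wildtype level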
MEKK3-MEK5 inh: MEKK3-MEK5 PB1 inhibition, single concentration confirmation; bead flow cytometry, Alexa488-MEK5 binding to MEKK3; stronger effect = lower value; AID 1894; 1.8% of 5,900 active; shares compounds with MEKK3 PB1 HTS; binding response (% of control), % at 10 µM;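 active means binding response below 72% of control, or above a set upper limit, though filed actives all read lower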
Each line names hits and unclear results; the compound was inactive in the other large screens (follow-up assays come after a bar, where shown); ! = not confirmed by another sample; [ ] = remark or other dose. Rows were chosen to be rich in hits. Some 2.3% of all compounds tested hit in one or more screens of this group.

O=C(NCC(=O)N(c1ccc(F)cc1)C(C(=O)NC1CCCC1)c1cccnc1)c1cccs1 (stereo not given)	none
CCN(CC)c1ccc(/C=N/NC(=O)CN2CCCc3ccccc32)cc1	MEKK3 PB1 HTS 139.0 | MEKK2wt confirm inactive | MEKK2mut-MEK5 inactive | MEKK3-MEK5 inh inactive
O=C(CSc1nc2ccccc2o1)N1N=C(c2cccs2)CC1c1ccc(F)cc1 (stereo not given)	none
CCN1CCN(c2ccc(NC(=O)c3cccc(F)c3)cc2Cl)CC1	none
COc1ccccc1OCC(=O)N/N=C1/C=C(C)CC1	none
COc1cc(CC(=O)OCC(=O)N2CCN(C(=O)c3ccco3)CC2)cc(OC)c1OC	none (no result: MEKK2 mut-MEK5, MEKK2 WT-MEK5, MEKK3 PB1 HTS)
Cc1cccc(Nc2nc(NCc3ccco3)c3ccccc3n2)c1	MEKK2 WT-MEK5 145 | MEKK2wt confirm inactive | MEKK2mut-MEK5 inactive | MEKK3-MEK5 inh inactive
OC(COc1cccc2ccccc12)CN1CCN(c2ccccc2)CC1 (stereo not given)	none
C/C=C1\COC(C(=O)NCCCN2CCCC2=O)(C(F)(F)F)C=C1C=C(C)C (stereo not given)	MEKK3 PB1 HTS 78.0[inhibitor] | MEKK2wt confirm inactive | MEKK2mut-MEK5 inactive | MEKK3-MEK5 inh inactive
CC1CCCCN1C(=O)COc1ccccc1F (stereo not given)	MEKK3 PB1 HTS 135 | MEKK2wt confirm inactive | MEKK2mut-MEK5 inactive | MEKK3-MEK5 inh inactive
CCOCCCN1CN(Cc2ccccc2)CNC1=S	MEKK3 PB1 HTS 128.0 | MEKK2wt confirm inactive | MEKK2mut-MEK5 inactive | MEKK3-MEK5 inh inactive
N#C/C(=C\c1ccc(F)c(Cl)c1)S(=O)(=O)c1ccccn1	none
CCC1(c2ccccc2)NC(=S)N(c2cccc(C)c2C)N1 (stereo not given)	MEKK3 PB1 HTS 129.0 | MEKK2wt confirm inactive | MEKK2mut-MEK5 inactive | MEKK3-MEK5 inh inactive
Cc1ccc(S(=O)(=O)N(C)C)cc1NC(=O)COC(=O)/C=C/c1ccc(F)cc1	none (no result: MEKK2 mut-MEK5, MEKK2 WT-MEK5, MEKK3 PB1 HTS)
COc1c2occc2c(OC(C)=O)c2c(=O)cc(C)oc12	MEKK2 mut-MEK5 49, MEKK3 PB1 HTS 80[inhibitor] | MEKK2wt confirm inactive | MEKK2mut-MEK5 inactive | MEKK3-MEK5 inh inactive
COc1ccc(OC)c(CC(NC(C)=O)C(=O)NC2CCN(c3nc(OC)nc(OC)n3)CC2)c1 (stereo not given)	none
FC(F)(F)c1ccc(Oc2ccc3cc(Br)ccc3c2)nc1	none
COc1cc(OC)c(OC)cc1CCC(C)NCCC(c1ccccc1)c1ccccc1 (stereo not given)	MEKK2 WT-MEK5 166 | MEKK2wt confirm inactive | MEKK2mut-MEK5 inactive | MEKK3-MEK5 inh inactive
Cc1ccc(SCc2nc3ccccc3n2CC(=O)Nc2ccc(Cl)cc2)cc1	MEKK2 mut-MEK5 26.0, MEKK2 WT-MEK5 136.0 | MEKK2wt confirm inactive | MEKK2mut-MEK5 inactive | MEKK3-MEK5 inh inactive
CCOc1ccc(C2NC(=O)NC(C)=C2[N+](=O)[O-])cc1OC (stereo not given)	none
N#C/C(=C\c1ccc(C#N)cc1)C(=O)N1CCCC1	MEKK3 PB1 HTS 71[inhibitor] | MEKK2wt confirm inactive | MEKK2mut-MEK5 inactive | MEKK3-MEK5 inh inactive
O=C(NCC1CCCCC1)C1(CC2CC(c3cccc(Br)c3)=NO2)CCNCC1 (stereo not given)	MEKK2 WT-MEK5 145.0 | MEKK2wt confirm inactive | MEKK2mut-MEK5 inactive | MEKK3-MEK5 inh inactive
NCCNc1ccc(C(=O)N2c3ccccc3Sc3ccccc32)cc1[N+](=O)[O-]	MEKK2 mut-MEK5 37.0, MEKK2 WT-MEK5 182.0 | MEKK2wt confirm inactive | MEKK2mut-MEK5 inactive | MEKK3-MEK5 inh inactive
CCc1nnc(NC(=O)CN2C(=O)/C(=C/c3cc(OC)c(OC)c(OC)c3)SC2=S)s1	MEKK3 PB1 HTS 159 | MEKK2wt confirm inactive | MEKK2mut-MEK5 inactive | MEKK3-MEK5 inh inactive
O=C(NCC1CCCO1)C(c1cccs1)N(Cc1cccs1)C(=O)Cn1nnc(-c2cccs2)n1 (stereo not given)	MEKK2 WT-MEK5 -2.0, MEKK3 PB1 HTS 66.0[inhibitor] | MEKK2wt confirm inactive | MEKK2mut-MEK5 inactive | MEKK3-MEK5 inh inactive
CCc1ccc(C2=NN(S(C)(=O)=O)C(c3cccs3)C2)cc1 (stereo not given)	MEKK3 PB1 HTS 12[inhibitor] (no result: MEKK2 mut-MEK5, MEKK2 WT-MEK5) | MEKK2wt confirm inactive | MEKK2mut-MEK5 inactive | MEKK3-MEK5 inh inactive
COc1ccc(C(=O)C[n+]2ccccc2C)cc1	MEKK3 PB1 HTS 143 | MEKK2wt confirm inactive | MEKK2mut-MEK5 inactive | MEKK3-MEK5 inh inactive
Cc1ccc(NC(NC(=O)c2ccccc2[N+](=O)[O-])C(Cl)(Cl)Cl)cc1 (stereo not given)	MEKK3 PB1 HTS 133.0 | MEKK2wt confirm inactive | MEKK2mut-MEK5 inactive | MEKK3-MEK5 inh inactive
CC1CC(C)CN(C(=O)C2CCN(S(=O)(=O)c3cccc4cccnc34)CC2)C1 (stereo not given)	none
O=C(Nc1ccc(F)cc1)Nc1ccccc1C(=O)NCCN1CCNC1=O	none
CN1CCN(CC(=O)Nc2c(C#N)cnn2-c2ccccc2)CC1	none
CC(=O)c1c(C)n([O-])c2cc(F)c(F)cc2[n+]1=O	MEKK2 WT-MEK5 -12.0, MEKK3 PB1 HTS 71.0[inhibitor] | MEKK2wt confirm inactive | MEKK2mut-MEK5 inactive | MEKK3-MEK5 inh inactive
CN1CCN(S(=O)(=O)c2ccc(C(F)(F)F)cc2)C(c2ccccc2)C1 (stereo not given)	none (no result: MEKK2 mut-MEK5, MEKK2 WT-MEK5, MEKK3 PB1 HTS)
CC1(C)CCC23CC[C@]4(C)C(OC2=O)(C3C1)[C@H]1O[C@H]1C1[C@@]2(C)CC[C@@H](O)C(C)(C)C2CC[C@]14C (stereo not given in full)	none (no result: Arrestin-AP2 inh)
COc1ccc2ccccc2c1-c1sc(Nc2ccccc2)n[n+]1-c1ccc(F)cc1	MEKK2 mut-MEK5 43.0, MEKK2 WT-MEK5 155.0 | MEKK2wt confirm inactive | MEKK2mut-MEK5 inactive | MEKK3-MEK5 inh inactive
COc1ccc(CN2C(=O)c3cccnc3C2=O)cc1S(=O)(=O)N1CC(C)Oc2ccccc21 (stereo not given)	none
Cc1ccc(C(=O)C[n+]2cccc3ccccc32)cc1	MEKK3 PB1 HTS 80[inhibitor] | MEKK2wt confirm inactive | MEKK2mut-MEK5 inactive | MEKK3-MEK5 inh inactive
Oc1c(C=Nc2cccc3cccnc23)sc2ccccc12	MEKK2 WT-MEK5 50.0[inhibitor] (no result: Arrestin-AP2 inh) | MEKK2wt confirm inactive | MEKK2mut-MEK5 inactive | MEKK3-MEK5 inh inactive
CCOc1cc(C)c(Cl)cc1S(=O)(=O)NCc1ccc2c(c1)OCO2	MEKK3 PB1 HTS 81[inhibitor] | MEKK2wt confirm inactive | MEKK2mut-MEK5 inactive | MEKK3-MEK5 inh inactive
Cc1cc(C)cc(N(C(=O)C2CCCC2)C2C=CS(=O)(=O)C2)c1 (stereo not given)	MEKK3 PB1 HTS 76[inhibitor] | MEKK2wt confirm inactive | MEKK2mut-MEK5 inactive | MEKK3-MEK5 inh inactive
Cc1ccc2c(c1)c1ccc3c(c1n2C)C(=O)C=CC3=O	none
CCOc1ccc(OCc2cccc(C(=O)Nc3ccc(CN4CCCCC4)cc3)c2)cc1	MEKK2 WT-MEK5 161 | MEKK2wt confirm inactive | MEKK2mut-MEK5 inactive | MEKK3-MEK5 inh inactive
COc1cc2nc(N3CCN(C(=O)C4COc5ccccc5O4)CC3)nc(N)c2cc1OC (stereo not given)	MEKK2 WT-MEK5 150! | MEKK2wt confirm inactive | MEKK2mut-MEK5 inactive | MEKK3-MEK5 inh inactive

Assay outcomes: PubChem BioAssay, NMMLSC
